Screening results: PubChem BioAssay, several laboratories
Compounds with a hit are over-represented: about 2.8% of the library has one in this group of screens.
NPY-Y2 PAM-ag: human NPY-Y2 potentiation or agonism, primary screen; cells expressing NPY-Y2, potentiator/agonist read-out; activation, % at 3.6 µM; actives 0.45% (n = 220,000); AID 1359; in the data active = activation above about 27%;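 also: cells stimulated with NPY near EC25 plus isoproterenol at EC100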
NPY1 pot ag: potentiates or activates human NPY-Y1 receptor; activation, % at 3.6 µM; actives 0.37% (n = 220,000); NPY-Y1 expressing cells, potentiator/agonist activation; P25929; in the data active = activation above about 33%, passing the limit was not always enough;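 also: cells stimulated with NPY at EC10 then isoproterenol at EC100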
NPY Y1 blocker: antagonists of human neuropeptide Y receptor Y1; AID 1040; P25929; inhibition, % at 3.6 µM; actives 1% (n = 200,000); HEK293-CNG Y1 cells, membrane potential fluorescence; NPY at EC95, then isoproterenol;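 active = inhibition above the campaign mean inhibition of all tested compounds plus 3 SD, cut at about 20% in these data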
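Material: HEK293 Y1/CNG channel cell line; also added: NPY (25 nM), isoproterenol (1 µM), Ro 20-1724 (25 µM); doses: one concentration, 3.6 µM, in 0.4% DMSO; schedule: compound incubation 1 h at room temperature, readout 45 min post-stimulation; technique: membrane potential fluorescence; measure: fluorescence ratio normalized to % inhibition between controls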
EP2 mod: modulates human prostaglandin E2 receptor EP2 signaling; induction, % at 25 µM; actives 0.83% (n = 260,000); EP2-expressing cells, cAMP HTRF FRET, PGE2 co-stimulation; P43116;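 active = compounds whose cAMP rise, as percent of the full-agonist control response, exceeds 60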;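 also: rat C6 glioma line stably carrying human EP2 under a CMV promoter; the protocol text gives 20 µM as final concentration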
Target sequence (P43116 whole entry, looked up): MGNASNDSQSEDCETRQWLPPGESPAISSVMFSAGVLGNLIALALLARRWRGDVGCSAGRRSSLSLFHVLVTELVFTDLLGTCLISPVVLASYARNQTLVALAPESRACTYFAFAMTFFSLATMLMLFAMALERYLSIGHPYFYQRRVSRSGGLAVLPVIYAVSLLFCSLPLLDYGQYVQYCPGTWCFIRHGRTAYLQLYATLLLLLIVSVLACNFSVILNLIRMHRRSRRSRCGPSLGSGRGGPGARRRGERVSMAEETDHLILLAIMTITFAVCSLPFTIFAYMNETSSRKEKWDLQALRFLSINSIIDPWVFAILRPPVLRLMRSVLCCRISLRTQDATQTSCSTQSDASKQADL
NPY Y2 blocker: antagonists of human neuropeptide Y receptor Y2. P49146. NPY-Y2 expressing cells, antagonist mode. inhibition, % at 2.7 µM. actives 0.99% (n = 140,000). AID 793; in the data active = inhibition above about 17%
PGE2 EP2 inh: EP2 receptor (human) inhibition. inhibition, % at 25 µM. P43116. actives 0.52% (n = 260,000). C6 glioma cells expressing human EP2, cAMP TR-FRET; cells stimulated with saturating PGE2;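 active = percent inhibition above 40 after rounding to a whole number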;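 also: rat C6 glioma host cells with rolipram phosphodiesterase inhibitor present; the protocol text gives 20 µM as final concentration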
EP2 cAMP induct: human EP2 receptor cAMP induction, negative in counter-screens; calls only at 20 µM (by protocol); actives 47% (n = 1,300); shares compounds with EP2 mod; C6 glioma EP2 cells, cAMP HTRF induction; plus low (about EC15) PGE2 agonist;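 active = cAMP induction above 50% in the main assay while under 30% in all four parallel counter assays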;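 also: rat C6 glioma cells stably expressing human EP2 receptor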
Numbers stand for hits; 0 = inactive; - = no result given; + = active, no number; ! = not confirmed by another sample.

SMILES | NPY-Y2 PAM-ag | NPY1 pot ag | NPY Y1 blocker | EP2 mod | NPY Y2 blocker | PGE2 EP2 inh | EP2 cAMP induct
Oc1ccc(/C=N/N2CCN(C3c4ccccc4-c4ccccc43)CC2)c(O)c1 | 0 | 0 | 0 | 66 | - | 0 | 0
O=C(NCc1ccc(F)cc1)c1ccccc1OCc1ccccc1 | 0 | 0 | 0 | 81 | 0 | 0 | +
CCCCC[n+]1cccc2c3ccccc3ccc21 | 0 | 0 | 0 | 0 | - | 0 | -
CC1CCN(C(=O)c2cc(-c3ccccc3)on2)CC1 | - | - | - | 0 | - | 0 | -
CCSc1cc(N2CCOCC2)nc(-c2ccccc2)n1 | 0 | 0 | 0 | 65.1 | 0 | 0 | +
Cc1ccc(C(=O)O)cc1NC(=S)NC(=O)c1ccc(-c2ccccc2)cc1 | 0 | 0 | 0 | 74.1 | - | 0 | +
CCC1Oc2ccccc2N(Cc2ccccc2C)C1=O (stereo not drawn) | 0 | 0 | 0 | 74 | 0 | 0 | +
CNC(=S)N(Cc1cc2cc3c(cc2[nH]c1=O)OCO3)C1CCCC1 | - | - | - | 0 | - | 0 | -
COc1ccc(OC)c(C2=Nn3c(nnc3-c3ccco3)SC2)c1 | 0 | 0 | 0 | 74 | 0 | 0 | +
Cc1cc2cc(C(c3nnnn3C3CCCC3)N3CCN(C4CCCCC4)CC3)c(=O)[nH]c2cc1C (stereo not drawn) | - | - | - | 0 | - | 0 | -
Cc1cc(SC(C)C(=O)NCC(=O)Nc2ccc(F)c(F)c2F)nc2ccccc12 (stereo not drawn) | 0 | 0 | 0 | 0 | 0 | 0 | -
O=c1cc(O)c2ccc(O)cc2o1 | 0 | 0 | 0 | 0 | - | 0 | -
O=C(CN1CC[C@@H](c2ccccc2)[C@H](O)C1)N1CCOCC1 | - | - | - | 0 | - | 0 | -
O=C(O)CSc1nc2ccccc2s1 | 0 | 0 | - | 0 | - | 0 | -
O=C(CSc1nnc(-c2ccco2)o1)c1cc(F)ccc1O | - | - | - | 0 | - | 0 | -
CCCOC(=O)c1ccc(NC(=O)c2cn(CC)c3nc(C)ccc3c2=O)cc1 | 0 | 0 | 0 | 67.2 | 0 | - | 0
O=C(NC1CCCC1)C(c1ccco1)N(Cc1cccs1)C(=O)c1ccco1 (stereo not drawn) | - | - | - | 0 | - | 0 | -
Cc1ccc2c(c1)C(=NC1CCCCC1)c1cc3ccccc3nc1-2 | 0 | 0 | 0 | 0 | 0 | 0 | -
COc1ccccc1NS(=O)(=O)c1cc(NC(=S)Nc2cc(C)cc(C)c2)ccc1Cl | 0 | 0 | 0 | 0 | 0 | 0 | -
CCCCn1c(CN2CCN(c3cccc(Cl)c3)CC2)nc2c1c(=O)[nH]c(=O)n2C | 0 | 0 | 0 | 0 | 0 | 0 | -
C=CCn1c(SCc2nc3ccccc3c(=O)[nH]2)nc2ccccc2c1=O | 0 | 0 | 0 | 0 | 0 | 0 | -
CC1CCN(C(=O)Cn2nc(C(F)(F)F)c3c2CCC3)CC1 | - | - | - | 0 | - | 0 | -
Cc1ccc(C(C)C)c(OCc2ccc(-c3nnco3)cc2)c1 | 0 | 0 | 0 | 66 | 0 | 0 | 0
CC(C)CCn1c(Oc2ccc(Cl)cc2)nc2c1c(=O)n(C)c(=O)n2C | 0 | 0 | 0 | 73 | 0 | 0 | +
O=C1/C(=C/c2cccnc2)SC(=S)N1CCc1ccccc1 | 0 | 0 | - | 0 | - | 0 | -
SMILES | NPY-Y2 PAM-ag | NPY1 pot ag | NPY Y1 blocker | EP2 mod | NPY Y2 blocker | PGE2 EP2 inh | EP2 cAMP induct
O=C(Cc1ccc(Br)cc1)Nc1ccccc1Sc1ccccc1 | 0 | 0 | 0 | 68.1 | 0 | 0 | +
CCOC(=O)C1=C(N)OC2=C(C(=O)CC(C)(C)C2)C1c1ccc(CC)s1 (stereo not drawn) | 0 | 0 | 0 | 73 | - | 0 | +
COc1ccccc1-n1c(SCC(=O)N2CCCC2)nnc1-c1cccnc1 | - | - | - | 0 | - | 0 | -
Cc1nc(-c2ccccc2)cc(N2CCCC2)n1 | 0 | 0 | 0 | 0 | 0 | 0 | -
O=C(c1ccc(Cl)cc1)c1oc2ccccc2c1CS(=O)c1ccc(Cl)cc1 (stereo not drawn) | 0 | 0 | 0 | 72.6 | 0 | 0 | +
Nc1n[nH]c(N)c1N=Nc1ccc(F)cc1 | 0 | 0 | 0 | 0 | - | 0 | -
COC(=O)c1cc2occc2n1Cc1cccc(C)c1 | 0 | 0 | 0 | 76.5 | - | 0 | +
Cc1ccc(C(=O)OCC(=O)Nc2ccccc2Sc2ccccc2)cc1C | 0 | 0 | 0 | 69 | 0 | 0 | +
CCSc1ncnc2sc3c(c12)CCC3 | 0 | 0 | 0 | 73.3 | 0 | 0 | +
C=CCNC(=S)NNc1nc(Nc2ccccc2)nc(N2CCCCC2)n1 | 0 | 0 | 0 | 74 | - | 0 | 0
